From ChEMBL document CHEMBL4732017, “Discovery, affinity maturation and multimerization of small molecule ligands against human tyrosinase and tyrosinase-related protein 1” (RSC Med Chem, 2021)
Each block holds one compound with its values, some of them ahead of it. Calls of active or inactive are those of the source. The rule behind the calls is not given here.

What was measured:
[1] = target: T1, Tyrosinase (Homo sapiens) (UniProt P14679); assay: Binding affinity to human tyrosinase at 50 uM at pH 6.8 by enzymatic assay
T1 sequence (whole entry): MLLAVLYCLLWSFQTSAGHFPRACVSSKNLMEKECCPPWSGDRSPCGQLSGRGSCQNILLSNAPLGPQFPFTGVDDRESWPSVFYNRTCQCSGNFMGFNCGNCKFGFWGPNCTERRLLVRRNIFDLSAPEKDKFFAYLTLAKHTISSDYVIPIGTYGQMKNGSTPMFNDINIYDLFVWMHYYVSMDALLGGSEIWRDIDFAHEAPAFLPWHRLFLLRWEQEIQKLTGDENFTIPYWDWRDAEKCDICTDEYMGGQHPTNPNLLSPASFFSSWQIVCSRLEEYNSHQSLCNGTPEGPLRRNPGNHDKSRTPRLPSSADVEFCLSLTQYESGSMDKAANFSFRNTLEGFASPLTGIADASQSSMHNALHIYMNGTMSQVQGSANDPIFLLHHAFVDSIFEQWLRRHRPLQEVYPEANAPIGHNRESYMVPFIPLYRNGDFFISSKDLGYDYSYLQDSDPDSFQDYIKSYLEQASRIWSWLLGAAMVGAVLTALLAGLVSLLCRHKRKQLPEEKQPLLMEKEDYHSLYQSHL
Method in brief: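 Human tyrosinase intramelanosomal domain (residues 19–456), 200 nM, with 1 mM L-DOPA and 4 mM MBTH in PBS pH 6.8 with 1% DMSO at 25 °C. Dopaquinone-MBTH absorbance at 490–510 nm is recorded over 10 min, in duplicate, and the OD–time slope is taken by linear regression. Single-point tests use a fixed 50 µM inhibitor. IC50 comes from fitting the slope against inhibitor concentration.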

[2] = target: T1, Tyrosinase (Homo sapiens); assay: Binding affinity to human tyrosinase expressed in mouse B16F10 cells at 10 uM by fluorophore based flow cytometry assay; details: B16-F10
[3] = target: 5,6-dihydroxyindole-2-carboxylic acid oxidase (Homo sapiens) (UniProt P17643); assay: Binding affinity to human tyrosinase related protein 1 expressed in mouse B16F10 cells at 10 uM by fluorophore based flow cytometry assay; details: B16-F10
[4] = target: 5,6-dihydroxyindole-2-carboxylic acid oxidase (Homo sapiens) (UniProt P17643); assay: Binding affinity to human tyrosinase related protein 1 up to 100 uM by ELISA; details: dose microM <=100
Method in brief: (§1)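 Wells are coated overnight at 4 °C with 100 nM hTYR or hTYRP1 in PBS and blocked with 4% milk-PBS for 30–45 min. A serial dilution of fluorescein-ligand conjugate is added for 45 min in the dark. Detection uses 200 nM anti-fluorescein IgG, then protein A-HRP (1:1000), each for 45 min with washes between. Absorbance is read at 450 and 620 nm, and values are fitted.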

[5] = target: T1, Tyrosinase (Homo sapiens); assay: Binding affinity to human tyrosinase up to 100 uM by ELISA; details: dose microM <=100; method in brief: as §1
[6] = target: 5,6-dihydroxyindole-2-carboxylic acid oxidase (Homo sapiens) (UniProt P17643); assay: Binding affinity to human tyrosinase related protein 1 up to 10 uM by fluorescence polarization analysis; details: dose microM <=10
Method in brief: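 hTYRP1 intramelanosomal domain (residues 25–471) is serially diluted 1:1 and incubated with 50 nM fluorescein-conjugated ligand in PBS pH 7.4. Fluorescence anisotropy is read in triplicate and anisotropy values are fitted against protein concentration.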

5,6-dihydroxyindole-2-carboxylic acid oxidase (Homo sapiens), sequence (P17643 whole entry, the tested form may be a part): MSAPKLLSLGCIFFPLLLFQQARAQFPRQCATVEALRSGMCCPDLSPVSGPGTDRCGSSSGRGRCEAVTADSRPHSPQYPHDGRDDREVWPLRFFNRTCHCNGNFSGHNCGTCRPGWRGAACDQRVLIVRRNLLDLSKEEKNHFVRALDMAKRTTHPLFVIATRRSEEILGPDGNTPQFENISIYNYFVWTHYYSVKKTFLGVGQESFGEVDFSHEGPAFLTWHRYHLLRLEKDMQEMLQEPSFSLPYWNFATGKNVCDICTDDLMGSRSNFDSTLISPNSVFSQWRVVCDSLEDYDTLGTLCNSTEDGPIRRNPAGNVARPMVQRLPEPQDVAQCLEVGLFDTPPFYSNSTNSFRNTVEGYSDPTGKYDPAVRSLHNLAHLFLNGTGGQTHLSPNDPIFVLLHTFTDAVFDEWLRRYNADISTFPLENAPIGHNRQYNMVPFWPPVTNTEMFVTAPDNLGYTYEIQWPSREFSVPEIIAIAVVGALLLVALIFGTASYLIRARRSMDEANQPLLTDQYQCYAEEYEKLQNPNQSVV

- Activity [1]: Active
Compound: CN(C)c1ccc(CC(=O)N[C@H](CCC(N)=O)C(=O)NCc2ccccc2N2CCCC2)cc1

- Activity [2]: Active
- Activity [3]: Active
- Activity [4]: Active
- Activity [5]: Active
Compound: N=C(N)NCCC[C@@H](NC(=O)[C@@H](CC(=O)O)NC(=O)[C@H](CCCCNC(=O)[C@H](CCCCNC(=O)CCCCCNC(=O)CCCCn1cc(CCCC(=O)Nc2nc(-c3ccc(O)cc3O)cs2)nn1)NC(=O)CCCCCNC(=O)CCCCn1cc(CCCC(=O)Nc2nc(-c3ccc(O)cc3O)cs2)nn1)NC(=O)[C@H](CCCCNC(=O)CCCCCNC(=O)CCCCn1cc(CCCC(=O)Nc2nc(-c3ccc(O)cc3O)cs2)nn1)NC(=O)CCCCCNC(=O)CCCCn1cc(CCCC(=O)Nc2nc(-c3ccc(O)cc3O)cs2)nn1)C(=O)N[C@H](CC(=O)O)C(=O)NCCCCCC(=O)N[C@@H](CSC1CC(=O)N(c2ccc3c(c2)C(=O)OC32c3ccc(O)cc3Oc3cc(O)ccc32)C1=O)C(=O)O (stereo not given in full)

- Activity [6]: Active
Compound: CN(C)c1ccc(CC(=O)N[C@H](CCC(=O)NCCCCC(NC(=S)Nc2cccc3c2C(=O)OC32c3ccc(O)cc3Oc3cc(O)ccc32)C(=O)O)C(=O)NCc2ccccc2N2CCCC2)cc1 (stereo not given in full)

- Activity [1]: Active
Compound: CN(C)c1ccc(CC(=O)N[C@@H](CCC(N)=O)C(=O)NCc2ccccc2N2CCCC2)cc1

- Activity [1]: Active
Compound: CN(C)c1ccc(CC(=O)N[C@@H](CCC(N)=O)C(=O)N2CCCN(c3ccc(F)cc3)CC2)cc1

- Activity [6]: Active
Compound: CN(C)c1ccc(CC(=O)N[C@@H](CCC(=O)NCCCCC(NC(=S)Nc2cccc3c2C(=O)OC32c3ccc(O)cc3Oc3cc(O)ccc32)C(=O)O)C(=O)NCc2ccccc2N2CCCC2)cc1 (stereo not given in full)

- Activity [1]: Active
Compound: CN(C)c1ccc(CC(=O)N[C@@H](CCC(N)=O)C(=O)NCc2cccc(N3CCOCC3)c2)cc1

- Activity [1]: Active
Compound: CN(C)c1ccc(CC(=O)N[C@H](CCC(N)=O)C(=O)N2CCCN(c3ccc(F)cc3)CC2)cc1

- Activity [2]: Active
- Activity [3]: Active
- Activity [4]: Active
- Activity [5]: Active
Compound: N=C(N)NCCC[C@@H](NC(=O)[C@@H](CC(=O)O)NC(=O)CCCCn1cc(CCCC(=O)Nc2nc(-c3ccc(O)cc3O)cs2)nn1)C(=O)N[C@H](CC(=O)O)C(=O)NCCCCCC(=O)NC(CSC1CC(=O)N(c2ccc3c(c2)C(=O)OC32c3ccc(O)cc3Oc3cc(O)ccc32)C1=O)C(=O)O (single isomer, unassigned)

- Activity [1]: Active
Compound: CN(C)c1ccc(CC(=O)N[C@H](CCC(N)=O)C(=O)NCc2cccc(N3CCOCC3)c2)cc1

- Activity [2]: Active
- Activity [3]: Active
- Activity [4]: Active
- Activity [5]: Active
Compound: N=C(N)NCCC[C@@H](NC(=O)[C@@H](CC(=O)O)NC(=O)[C@H](CCCCNC(=O)CCCCCNC(=O)CCCCn1cc(CCCC(=O)Nc2nc(-c3ccc(O)cc3O)cs2)nn1)NC(=O)CCCCCNC(=O)CCCCn1cc(CCCC(=O)Nc2nc(-c3ccc(O)cc3O)cs2)nn1)C(=O)N[C@H](CC(=O)O)C(=O)NCCCCCC(=O)NC(CSC1CC(=O)N(c2ccc3c(c2)C(=O)OC32c3ccc(O)cc3Oc3cc(O)ccc32)C1=O)C(=O)O (single isomer, unassigned)
